Blank lines part the entries; values can stand above or below the molecule they belong to. Where a SMILES comes first, the peptide text is derived from it.
Experiments:
[1] = system: [α^32P]GTP•Arf1 (myrArf1); test: GAP assay: Arf GAP titration, hydrolysis of [α^32P]GTP bound to myrArf1; format: biochemical, Human; conditions: for C50 (amount of Arf GAP needed for 50% of maximum observed hydrolysis) / Maximum GTP Hydrolysis: 0.6 μM [α^32P]GTP•Arf1, 3 min, 30 °C, mean ± SD, three experiments
Arf GAP2 [2] = molecular target: T1, Arf GAP2 (Homo sapiens, UniProt Q8N6H7); test: Time dependence; format: biochemical
T1 sequence (Q8N6H7 whole entry): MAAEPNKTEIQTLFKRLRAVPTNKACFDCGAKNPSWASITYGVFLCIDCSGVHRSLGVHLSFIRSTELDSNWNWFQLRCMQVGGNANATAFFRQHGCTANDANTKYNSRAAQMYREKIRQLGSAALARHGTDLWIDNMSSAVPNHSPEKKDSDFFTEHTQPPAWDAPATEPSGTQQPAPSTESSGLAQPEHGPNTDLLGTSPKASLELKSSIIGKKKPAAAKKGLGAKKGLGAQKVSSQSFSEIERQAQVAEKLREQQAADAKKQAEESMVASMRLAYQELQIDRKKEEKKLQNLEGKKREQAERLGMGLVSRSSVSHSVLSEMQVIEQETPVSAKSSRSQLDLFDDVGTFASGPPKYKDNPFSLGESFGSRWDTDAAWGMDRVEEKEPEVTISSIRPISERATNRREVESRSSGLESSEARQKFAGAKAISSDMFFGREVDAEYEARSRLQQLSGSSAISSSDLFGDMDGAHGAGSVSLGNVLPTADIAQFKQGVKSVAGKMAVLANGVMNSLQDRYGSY

Protein binding to LUVs = conditions: 1 μM Arf GAP2; 5 min, 30°C; Coomassie Blue; not shown
In short: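 Sucrose-loaded LUVs (1 mM total lipid), extruded through 0.03 or 1 μm pores, were incubated with purified Arf GAP2 (1 μM) for 5 min at 30 °C. Vesicles were pelleted at 100,000 × g for 15 min at 4 °C. Bound protein was resolved by SDS-PAGE and stained with Coomassie Blue.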

Arf GAP2 [3] = molecular target: T1, Arf GAP2; conditions: tryptophan fluorescence assay; ref [33]; cited from earlier work
coatomer = conditions: ref [18]; cited from earlier work
Arf GAP2 [4] = molecular target: T1, Arf GAP2; test: Saturation kinetics, tryptophan fluorescence based assay; format: biochemical; conditions: 25 μM peptide, 124 nM coatomer, LUVs 0.03 μm
In short: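 myrArf1•GTP was titrated into reactions with 114 nM Arf GAP2 [1–521]-His6, 124 nM coatomer and PI4P LUVs (0.03 μm pores), with or without 25 μM p25 peptide. GTP→GDP conversion was followed by tryptophan fluorescence. Readings were corrected for time-dependent fluorescence change of Arf GAP2 ± coatomer. Initial rates were fit to Michaelis-Menten and Hill equations; kcat came from Vmax.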

Arf GAP2 [5] = molecular target: T1, Arf GAP2; test: Saturation kinetics following [α^32P]GTP hydrolysis; format: biochemical; conditions: 25 μM peptide, 124 nM coatomer, LUVs 0.03 μm
In short: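 Saturation kinetics used [α32P]GTP•Arf1, titrated into reactions with 10 nM Arf GAP2 [1–521]-His6 and 124 nM coatomer, with or without 25 μM p25 peptide. LUVs contained PI4P and were extruded through 0.03 μm pores. Reactions stopped after 3 min at 30 °C. Data were fit to Michaelis-Menten and Hill equations, with kcat calculated from Vmax; three experiments.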

Arf GAP2 [6] = molecular target: T1, Arf GAP2; test: Cargo peptide titration in coatomer-dependent GAP assay; format: biochemical; conditions: for effect of peptide on Arf GAP2 activity: LUVs PI4P 0.03 μm, 3 min 30 °C
In short: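 Arf GAP2 [1–521]-His6 (E. coli, refolded from inclusion bodies) at 11.4 nM, with 124 nM rat-liver coatomer. Substrate was 0.6 μM [α32P]GTP•myrArf1 on PI4P LUVs extruded through 0.03 μm pores. p23, p24 or p25 cytoplasmic-tail peptides (p25 also palmitoyl- or WRM-extended) were titrated in. Reactions ran 3 min at 30 °C. Palmitoyl-peptide data were fit to one-site binding with offset; duplicate experiments.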

Arf GAP2 [7] = molecular target: T1, Arf GAP2; test: Coatomer titration in Arf GAP2 GAP assay; format: biochemical
In short: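 Coatomer was titrated into reactions with 11.4 nM Arf GAP2 [1–521]-His6, 0.6 μM [α32P]GTP•myrArf1 and 25 μM p25 peptide. LUVs contained PI4P and were extruded through 1.0 or 0.03 μm pores. Reactions ran 3 min at 30 °C. Read-out was hydrolysis of Arf1-bound GTP.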

Arf GAP2 [8] = test: Effect of p25 on Arf GAP2 with and without coatomer; format: biochemical; conditions: 3 min 30°C
In short: (§1)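 GAP enzyme was Arf GAP2 [1–521]-His6 or His10-[325–724]ASAP1. Mixtures held 0.6 μM [α32P]GTP•Arf1 on PI4P LUVs extruded through 0.03 μm pores, with or without 124 nM coatomer and 25 μM p25 peptide. Fraction of GTP hydrolysed in 3 min at 30 °C was measured.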

Arf GAP1 = test: Effect of p25 on Arf GAP1 with and without coatomer; format: biochemical; conditions: 25 μM p25, 28 nM Arf GAP1, 124 nM coatomer, 3 min 30°C
ASAP1 = test: Effect of coatomer and p25 on ASAP1 GAP activity; format: biochemical; conditions: 1 nM ASAP1, 3 min 30°C
In short: as §1

Arf GAP2 [9] = molecular target: T1, Arf GAP2; format: biochemical; conditions: for effect of phosphoinositide on Arf GAP2 activity: without coatomer
[10] = LUVs 2.5% PI4P, 0.03 μm pores, 124 nM coatomer and 25 μM p25 where indicated
[11] = LUVs 2.5% PI4P, 1.0 μm pores, 124 nM coatomer and 25 μM p25 where indicated
[12] = LUVs 2.5% PIP2, 0.03 μm pores, 124 nM coatomer where indicated
[13] = LUVs 2.5% PIP2, 1.0 μm pores, 124 nM coatomer where indicated
[14] = 11.4 nM Arf GAP2, 124 nM coatomer

Molecule: CC(C)C[C@H](NC(=O)[C@H](Cc1c[nH]cn1)NC(=O)[C@@H](N)CCCNC(=N)N)C(=O)N[C@@H](CCCCN)C(=O)N[C@@H](CO)C(=O)N[C@@H](Cc1ccccc1)C(=O)N[C@@H](Cc1ccccc1)C(=O)N[C@@H](CCC(=O)O)C(=O)N[C@@H](C)C(=O)N[C@@H](CCCCN)C(=O)N[C@@H](CCCCN)C(=O)N[C@@H](CC(C)C)C(=O)N[C@H](C(=O)O)C(C)C [p25] (H-RHLKSFFEAKKLV-OH; N-terminus and C-terminus assumed)
- effect of p25 on time dependence of hydrolysis (Arf GAP2 [2]; 25 μM p25 with coatomer): accelerated hydrolysis
- effect of p25 on kcat (Arf GAP2 [4]): increased the kcat of the reaction
- effect of p25 on kcat (Arf GAP2 [5]): increased the kcat of the reaction
- EC50 (Arf GAP2 [6]): 500 ± 200 nM
- effect of peptide on Arf GAP2 activity (Arf GAP2 [6]; [14]): stimulated GAP activity
- peptide concentration above which the effect decreased (Arf GAP2 [6]; concentrations greater than, 11.4 nM Arf GAP2, 124 nM coatomer): 25 to 50 µM
- effect of p25 on coatomer dependence of Arf GAP2 activity (Arf GAP2 [7]; 25 μM p25, 11.4 nM Arf GAP2, 0.03 and 1.0 μm LUVs): increased the extent of hydrolysis
- coatomer concentration at peak activity, with p25 (Arf GAP2 [7]; 25 μM p25 peptide, smaller LUVs, 11.4 nM Arf GAP2, 3 min, 30 °C): 100 nM
- coatomer concentration below which p25 effect was greatest (Arf GAP2 [7]; smaller LUVs, 25 μM p25, 11.4 nM Arf GAP2): less than 250 nM
- effect of p25 on Arf GAP2 with coatomer (Arf GAP2 [8]; 25 μM p25, 11.4 nM Arf GAP2, 124 nM coatomer): increased the activity in the samples containing both Arf GAP2 and coatomer
- Arf GAP2 activity without coatomer (Arf GAP2 [8]; 25 μM p25, 11.4 nM Arf GAP2, no coatomer): No activity was detected in the absence of coatomer
- effect of p25 on Arf GAP2 without coatomer (Arf GAP2 [8]; 25 μM p25, 3.4 μM Arf GAP2, no coatomer): had no effect
- effect of p25 on Arf GAP1 (Arf GAP1): stimulated by p25 when coatomer was present
- effect of p25 on ASAP1 with coatomer (ASAP1; 25 μM p25, 124 nM coatomer): coatomer-dependent inhibition was increased by p25
- effect of p25 on ASAP1 without coatomer (ASAP1; 25 μM p25, no coatomer): no effect in the absence of coatomer

Molecule: CC[C@H](C)[C@H](NC(=O)[C@H](CC(C)C)NC(=O)[C@H](CCCCN)NC(=O)[C@H](CCCCN)NC(=O)[C@H](C)NC(=O)[C@H](CCCCN)NC(=O)[C@H](Cc1ccccc1)NC(=O)[C@H](Cc1ccccc1)NC(=O)[C@H](CCCNC(=N)N)NC(=O)[C@H](CCCNC(=N)N)NC(=O)[C@H](CC(C)C)NC(=O)[C@@H](N)Cc1ccc(O)cc1)C(=O)N[C@@H](CCC(=O)O)C(=O)O [p23] (H-YLRRFFKAKKLIE-OH; N-terminus and C-terminus assumed)
- effect of peptide on Arf GAP2 activity (Arf GAP2 [6]; [14]): stimulated GAP activity

Molecule: phosphatidylinositol 4,5-bisphosphate [PIP2]
- effect of phosphoinositide on Arf GAP2 activity (Arf GAP2 [9]): affected the extent of hydrolysis but not the C50

B1: Arf GAP3: Arf GAP that functions with the coat protein coatomer (protein, UniProt Q9NP61 1-516, looked up)
ADP-ribosylation factor …: MGDPSKQDILTIFKRLRSVPTNKVCFDCGAKNPSWASITYGVFLCIDCSGSHRSLGVHLSFIRSTELDSNWSWFQLRCMQVGGNASASSFFHQHGCSTNDTNAKYNSRAAQLYREKIKSLASQATRKHGTDLWLDSCVVPPLSPPPKEEDFFASHVSPEVSDTAWASAIAEPSSLTSRPVETTLENNEGGQEQGPSVEGLNVPTKATLEVSSIIKKKPNQAKKGLGAKKGSLGAQKLANTCFNEIEKQAQAADKMKEQEDLAKVVSKEESIVSSLRLAYKDLEIQMKKDEKMNISGKKNVDSDRLGMGFGNCRSVISHSVTSDMQTIEQESPIMAKPRKKYNDDSDDSYFTSSSSYFDEPVELRSSSFSSWDDSSDSYWKKETSKDTETVLKTTGYSDRPTARRKPDYEPVENTDEAQKKFGNVKAISSDMYFGRQSQADYETRARLERLSASSSISSADLFEEPRKQPAGNYSLSSVLPNAPDMAQFKQGVRSVAGKLSVFANGVVTSIQDRYGS
- binding to coatomer relative to Arf GAP1 (coatomer): bind coatomer more tightly than does Arf GAP1

Continued, in another order:

- effect of vesicle size on Arf GAP2 binding to LUVs (Protein binding to LUVs): did not detect an effect of vesicle size
Molecule: Arf GAP2: [1–521] Arf GAP2 His6 expressed in E. coli and purified from inclusion bodies
- extent of hydrolysis at highest Arf GAP2 concentration ([1]; 3.4 μM Arf GAP2, no coatomer, footnote 1): 25% – 40
- C50 (amount of Arf GAP needed for 50% of maximum observed hydrolysis) [1, 10]: > 500 nM
- Maximum GTP Hydrolysis [1, 10]: 15 ± 1%
- C50 (amount of Arf GAP needed for 50% of maximum observed hydrolysis) [1, 11]: > 500 nM
- Maximum GTP Hydrolysis [1, 11]: 6.2 ± 1.2%
- C50 (amount of Arf GAP needed for 50% of maximum observed hydrolysis) [1, 12]: > 500 nM
- Maximum GTP Hydrolysis [1, 12]: 37 ± 5.2%
- C50 (amount of Arf GAP needed for 50% of maximum observed hydrolysis) [1, 13]: > 500 nM
- Maximum GTP Hydrolysis [1, 13]: 25 ± 2.0%
- GAP activity compared to purified Arf GAP1 ([1]; no coatomer): little activity compared to purified Arf GAP1
- first order rate constant, effect of vesicle size (Arf GAP2 [2]; 3.4 μM Arf GAP2, 0.6 μM myrArf1•GTP, no coatomer): three-fold greater on the smaller vesicles than on the larger vesicles
- rate constant relative to kcat of Arf GAP1 (Arf GAP2 [2]; 3.4 μM Arf GAP2, no coatomer, kcat of Arf GAP1 from ref 22): less than 1/100
- effect of coatomer and curvature on Arf GAP2 (Arf GAP2 [3]): stimulated by coatomer but was not affected by curvature
- binding to coatomer relative to Arf GAP1 (coatomer): bind coatomer more tightly than does Arf GAP1

- reduction of C50 by PI4P (Arf GAP2 [9]; 124 nM coatomer present): 2 fold
- effect of phosphoinositide on Arf GAP2 activity (Arf GAP2 [9]): had no effect by itself
Molecule: phosphatidylinositol 4-phosphate [PI4P]

- effect of peptide on Arf GAP2 activity (Arf GAP2 [6]; [14]): stimulated activity
Molecule: CSCC[C@H](NC(=O)[C@H](CCCNC(=N)N)NC(=O)[C@@H](N)Cc1c[nH]c2ccccc12)C(=O)N[C@@H](CCCNC(=N)N)C(=O)N[C@@H](Cc1c[nH]cn1)C(=O)N[C@@H](CC(C)C)C(=O)N[C@@H](CCCCN)C(=O)N[C@@H](CO)C(=O)N[C@@H](Cc1ccccc1)C(=O)N[C@@H](Cc1ccccc1)C(=O)N[C@@H](CCC(=O)O)C(=O)N[C@@H](C)C(=O)N[C@@H](CCCCN)C(=O)N[C@@H](CCCCN)C(=O)N[C@@H](CC(C)C)C(=O)N[C@H](C(=O)O)C(C)C (H-WRMRHLKSFFEAKKLV-OH)

Source: article PMC2692659 (Cellular signalling, 2009)
